The source made the active and inactive calls. The calls are words filed in the database; no cut-off is given here.
Assays:
[1] = biological target: T1, NAD-dependent protein deacetylase sirtuin-1 (Homo sapiens, UniProt Q96EB6); assay: Inhibition of N-terminal His6-tagged SIRT1 coding region (156-664) (unknown origin) expressed in Escherichia coli BL21(DE3) using 31.25 uM ac-RHKKac-AMC and 750 uM NAD+ as substrate after 45 mins by fluorometric analysis
T1 sequence (Q96EB6 whole entry): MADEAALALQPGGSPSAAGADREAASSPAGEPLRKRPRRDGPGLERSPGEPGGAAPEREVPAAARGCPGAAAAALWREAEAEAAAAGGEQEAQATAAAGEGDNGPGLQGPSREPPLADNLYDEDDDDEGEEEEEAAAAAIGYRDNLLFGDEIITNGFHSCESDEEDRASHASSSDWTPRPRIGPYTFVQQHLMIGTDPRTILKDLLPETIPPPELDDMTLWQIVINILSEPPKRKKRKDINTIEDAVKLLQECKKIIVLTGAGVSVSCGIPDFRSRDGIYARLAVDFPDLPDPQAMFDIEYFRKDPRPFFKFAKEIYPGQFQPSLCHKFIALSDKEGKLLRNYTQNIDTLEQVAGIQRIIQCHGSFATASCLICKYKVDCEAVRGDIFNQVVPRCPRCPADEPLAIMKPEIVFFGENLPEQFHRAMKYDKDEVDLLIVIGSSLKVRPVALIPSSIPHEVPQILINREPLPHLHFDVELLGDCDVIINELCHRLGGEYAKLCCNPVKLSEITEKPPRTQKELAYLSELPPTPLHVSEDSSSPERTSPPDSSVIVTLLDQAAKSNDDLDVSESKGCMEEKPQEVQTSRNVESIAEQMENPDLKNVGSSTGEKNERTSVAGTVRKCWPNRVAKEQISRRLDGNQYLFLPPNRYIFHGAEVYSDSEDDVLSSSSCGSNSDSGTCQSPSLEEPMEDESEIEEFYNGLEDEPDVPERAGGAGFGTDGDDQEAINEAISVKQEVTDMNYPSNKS

[2] = biological target: T2, NAD-dependent protein deacetylase sirtuin-1 (Homo sapiens) (UniProt Q96EB6); assay: Inhibition of SIRT1-mediated p53 deacetylation in human MCF7 cells after 6 hrs by Western blot analysis; format: cell-based
T2 sequence (whole entry): T1 sequence (Q96EB6 whole entry)
Outline: (§1)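 MCF-7 cells grown in DMEM with 10% fetal calf serum were treated with graded inhibitor concentrations. Lysate protein was run on a 9% gel, transferred to nitrocellulose, blocked 1 h at room temperature in 5% milk/TBST, and probed for acetyl-p53 and total p53.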

[3] = biological target: T3, NAD-dependent protein deacetylase sirtuin-1 (Homo sapiens, UniProt Q96EB6, N346A); assay: Inhibition of N-terminal His6-tagged SIRT1 N346A mutant (unknown origin) expressed in Escherichia coli BL21(DE3) using ac-RHKKac-AMC as substrate after 45 mins by fluorometric analysis
T3 sequence (Q96EB6 2-747 N346A limits assumed): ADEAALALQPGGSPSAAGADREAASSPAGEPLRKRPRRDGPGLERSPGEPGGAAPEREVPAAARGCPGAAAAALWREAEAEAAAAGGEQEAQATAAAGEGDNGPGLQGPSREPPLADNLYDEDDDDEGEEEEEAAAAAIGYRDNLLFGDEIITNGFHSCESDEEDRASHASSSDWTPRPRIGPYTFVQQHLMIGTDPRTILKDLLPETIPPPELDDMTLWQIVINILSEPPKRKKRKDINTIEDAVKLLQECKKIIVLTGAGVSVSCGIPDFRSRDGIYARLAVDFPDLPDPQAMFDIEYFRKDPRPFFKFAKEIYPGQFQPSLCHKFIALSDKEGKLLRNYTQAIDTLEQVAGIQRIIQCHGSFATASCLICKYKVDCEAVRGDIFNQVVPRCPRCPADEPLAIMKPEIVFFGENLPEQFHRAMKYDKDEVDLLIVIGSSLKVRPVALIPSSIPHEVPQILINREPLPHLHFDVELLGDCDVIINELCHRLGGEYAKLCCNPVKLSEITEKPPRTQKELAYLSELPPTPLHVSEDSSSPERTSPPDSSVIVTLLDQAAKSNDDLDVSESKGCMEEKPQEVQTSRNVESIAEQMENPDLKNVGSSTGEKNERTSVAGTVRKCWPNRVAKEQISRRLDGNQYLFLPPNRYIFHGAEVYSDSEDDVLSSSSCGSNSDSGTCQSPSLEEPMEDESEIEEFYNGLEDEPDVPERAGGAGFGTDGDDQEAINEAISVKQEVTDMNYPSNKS
Outline: (§2)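 Mutant SIRT1 enzyme levels were set to give the same deacetylase activity as wild type. The AMC-peptide/NAD+ fluorogenic assay ran in Tris pH 8.0 buffer for 45 min at room temperature, followed by nicotinamide stop, trypsin development and a 340/490 nm fluorescence read. IC50 was obtained by curve fitting.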

[4] = biological target: T4, NAD-dependent protein deacetylase sirtuin-1 (Homo sapiens, UniProt Q96EB6, F312L); assay: Inhibition of N-terminal His6-tagged SIRT1 F312L mutant (unknown origin) expressed in Escherichia coli BL21(DE3) using ac-RHKKac-AMC as substrate after 45 mins by fluorometric analysis; outline: as §2
T4 sequence (Q96EB6 2-747 F312L limits assumed): as the sequence (Q96EB6 2-747 N346A limits assumed) above, with F311L, A345N counted along it

[5] = biological target: T2, NAD-dependent protein deacetylase sirtuin-1 (Homo sapiens); assay: Inhibition of N-terminal His6-tagged SIRT1 coding region (156-664) (unknown origin) expressed in Escherichia coli BL21(DE3) using 100 uM ac-RHKKac-AMC and 20 uM NAD+ as substrate after 45 mins by fluorometric analysis
[6] = system: MCF7; assay: Effect on p53 protein level in human MCF7 cells at 1.2 to 100 uM after 6 hrs by Western blot analysis; format: functional, cell-based; outline: as §1
[7] = biological target: T5, NAD-dependent protein deacetylase sirtuin-1 (Homo sapiens, UniProt Q96EB6, F273L); assay: Mixed type inhibition of N-terminal His6-tagged SIRT1 F273L mutant (unknown origin) expressed in Escherichia coli BL21(DE3) using NAD+ as substrate by Lineweaver-Burk plot analysis in presence of ac-RHKKac-AMC
T5 sequence (Q96EB6 2-747 F273L limits assumed): as the sequence (Q96EB6 2-747 N346A limits assumed) above, with F272L, A345N counted along it
Outline: (§3)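 Velocities of each SIRT1 point mutant were measured at varied inhibitor concentrations with NAD+ varied and peptide present. Reciprocal velocities were plotted against 1/[NAD+], the slopes were replotted versus inhibitor concentration, and Ki was taken from the x-intercepts of these secondary plots.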

[8] = biological target: T2, NAD-dependent protein deacetylase sirtuin-1 (Homo sapiens); assay: Noncompetitive inhibition of N-terminal His6-tagged SIRT1 coding region (156-664) (unknown origin) expressed in Escherichia coli BL21(DE3) using ac-RHKKac-AMC as substrate by Lineweaver-Burk plot analysis in presence of NAD+
[9] = biological target: T5, NAD-dependent protein deacetylase sirtuin-1; assay: Inhibition of N-terminal His6-tagged SIRT1 F273L mutant (unknown origin) expressed in Escherichia coli BL21(DE3) using ac-RHKKac-AMC as substrate after 45 mins by fluorometric analysis; outline: as §2
[10] = biological target: T3, NAD-dependent protein deacetylase sirtuin-1; assay: Mixed type inhibition of N-terminal His6-tagged SIRT1 N346A mutant (unknown origin) expressed in Escherichia coli BL21(DE3) using NAD+ as substrate by Lineweaver-Burk plot analysis in presence of ac-RHKKac-AMC; outline: as §3
[11] = biological target: T2, NAD-dependent protein deacetylase sirtuin-1 (Homo sapiens); assay: Reversible inhibition of N-terminal His6-tagged SIRT1 coding region (156-664) (unknown origin) expressed in Escherichia coli BL21(DE3) using ac-RHKKac-AMC as substrate incubated at 10-fold IC50 for 30 mins followed by 100-fold dilution measured up to 40 mins by fluorometric analysis
Outline: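 Enzyme was preincubated with inhibitor or DMSO at room temperature for 30 min, then rapidly diluted 100-fold into reaction buffer containing NAD+ and ac-RHKK(ac)-AMC. Deacetylated product was monitored over time, and the slope of the inhibitor curve was compared with the DMSO control.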

[12] = biological target: T4, NAD-dependent protein deacetylase sirtuin-1; assay: Mixed type inhibition of N-terminal His6-tagged SIRT1 F312L mutant (unknown origin) expressed in Escherichia coli BL21(DE3) using NAD+ as substrate by Lineweaver-Burk plot analysis in presence of ac-RHKKac-AMC; outline: as §3
[13] = biological target: T6, NAD-dependent protein deacetylase sirtuin-1 (Homo sapiens, UniProt Q96EB6, I347A); assay: Mixed type inhibition of N-terminal His6-tagged SIRT1 I347A mutant (unknown origin) expressed in Escherichia coli BL21(DE3) using NAD+ as substrate by Lineweaver-Burk plot analysis in presence of ac-RHKKac-AMC; outline: as §3
T6 sequence (Q96EB6 2-747 I347A limits assumed): as the sequence (Q96EB6 2-747 N346A limits assumed) above, with A345N, I346A counted along it

[14] = biological target: T6, NAD-dependent protein deacetylase sirtuin-1; assay: Inhibition of N-terminal His6-tagged SIRT1 I347A mutant (unknown origin) expressed in Escherichia coli BL21(DE3) using ac-RHKKac-AMC as substrate after 45 mins by fluorometric analysis; outline: as §2
[15] = system: T7, NAD-dependent protein deacetylase sirtuin-3, mitochondrial (Homo sapiens), Q9NTG7 [L195F]; assay: Inhibition of N-terminal His6-tagged SIRT3 L195F mutant (unknown origin) expressed in Escherichia coli BL21(DE3) using ac-RHKKac-AMC as substrate at 50 to 100 uM after 45 mins by fluorometric analysis
T7 sequence (whole entry): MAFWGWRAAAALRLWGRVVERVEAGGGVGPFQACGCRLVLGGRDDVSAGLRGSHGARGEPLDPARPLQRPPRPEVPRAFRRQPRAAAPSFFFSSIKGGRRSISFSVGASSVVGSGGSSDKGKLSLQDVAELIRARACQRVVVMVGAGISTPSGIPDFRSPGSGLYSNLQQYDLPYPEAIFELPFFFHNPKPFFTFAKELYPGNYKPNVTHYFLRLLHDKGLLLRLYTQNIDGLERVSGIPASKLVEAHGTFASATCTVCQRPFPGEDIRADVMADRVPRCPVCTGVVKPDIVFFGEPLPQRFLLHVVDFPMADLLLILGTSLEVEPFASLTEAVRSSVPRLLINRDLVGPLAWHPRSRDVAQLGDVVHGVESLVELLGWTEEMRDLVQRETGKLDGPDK

[16] = biological target: T1, NAD-dependent protein deacetylase sirtuin-1; assay: Mixed-type inhibition of N-terminal His6-tagged SIRT1 coding region (156-664) (unknown origin) expressed in Escherichia coli BL21(DE3) using NAD+ as substrate by Lineweaver-Burk plot analysis in presence of ac-RHKKac-AMC
Outline: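 With ac-RHKK(ac)-AMC held fixed, NAD+ was varied at several inhibitor concentrations. Fluorogenic deacetylation velocities were analysed by Lineweaver–Burk plots against NAD+ concentration.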

Structure (SMILES)	IC50 [1]	other results
O=C(c1ccc(OCc2ccccc2)cc1)c1coc2cc(Br)c(O)c(Br)c12	> 300 µM	
O=C(c1ccccc1)c1coc2ccc(O)c(CN3CCOCC3)c12	> 300 µM	
COc1ccc(OC)c(C(=O)c2coc3ccc(O)c(CN4CCOCC4)c23)c1	> 300 µM	
Cc1ccc(C(=O)c2coc3c2cc(O)c2ccccc23)cc1	> 300 µM	
COc1cc2c(C(=O)c3ccc(Br)cc3)c(C)oc2c2ccccc12	> 300 µM	
COc1ccc(OC)c(C(=O)c2coc3cc(Br)c(O)c(Br)c23)c1	> 300 µM	
COc1ccc(OC)c(C(=O)c2coc3ccc(OC(C)=O)cc23)c1	> 300 µM	
COc1ccc(C(=O)c2coc3c2cc(O)c2ccccc23)cc1	256 µM	

Now from value to compound, other results behind:

IC50 [1]	Structure (SMILES)	other results
198 µM	O=C(c1ccccc1)c1coc2cc(Br)c(O)c(Br)c12	
> 300 µM	COc1ccc(OC)c(C(=O)c2coc3ccc(O)cc23)c1	
243 µM	Cc1oc2ccc(O)cc2c1C(=O)c1ccc(Br)cc1	
45.1 µM	COc1ccc(O)c(C(=O)c2coc3ccc(O)cc23)c1	
88 µM	Cc1cc2occ(C(=O)c3ccc(Cl)cc3)c2cc1O	
> 300 µM	O=C(c1ccccc1)c1coc2c1cc(O)c1ccccc12	
41.7 µM	COc1ccc(O)cc1C(=O)c1coc2ccc(O)cc12	
> 300 µM	CC(=O)Oc1ccc2occ(C(=O)c3ccccc3)c2c1	
71.4 µM	O=C(c1ccccc1O)c1coc2ccc(O)cc12	
240 µM	O=C(c1ccc(Br)cc1)c1coc2ccc(O)cc12	
2.8 µM	O=C(c1cc(O)ccc1O)c1coc2ccc(O)cc12	inhibition [2]: Dose-dependent effect; IC50 [3]: 283 µM; IC50 [4]: 550 µM; inhibition [5]: Active; Activity [6]: inactive; Ki [7]: 219 µM; inhibition [8]: Active; IC50 [9]: 491 µM; Ki [10]: 253 µM; inhibition [11]: Active; Ki [12]: 254 µM; Ki [13]: 174 µM; IC50 [14]: 421 µM; inhibition [15]: Active; Ki [16]: 0.8 µM
146 µM	O=C(c1ccc(Br)cc1)c1coc2c1cc(O)c1ccccc12	
31.2 µM	O=C(c1cccc(O)c1)c1coc2ccc(O)cc12	
